In ChEMBL document CHEMBL1126194, “Synthesis and functional evaluation of a peptide derivative of 1-beta-D-arabinofuranosylcytosine” (J Med Chem, 1992):

Tests used:
L1210 [1] = experiment: Inhibition of L1210 lymphoid leukemia cells 24 hr after administration (length of preincubation=0 hr); format: functional, cell-based; conditions: Mus musculus
Summary of the method: (§1)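 L1210 cells (2×10^4/well) exposed continuously to serially diluted compound in Fischer's medium with 10% horse serum for up to 72 h. Viable cells were counted by Trypan blue exclusion at 24, 48 and 72 h. IC50 is the concentration giving 50% growth inhibition, estimated from response curves of three separate experiments.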

L1210 [2] = experiment: Inhibition of L1210 lymphoid leukemia cells 48 hr after administration (length of preincubation=0 hr); format: functional, cell-based; conditions: Mus musculus; summary of the method: as §1
L1210 [3] = experiment: Inhibition of L1210 lymphoid leukemia cells 72 hr after administration (length of preincubation=0 hr); format: functional, cell-based; conditions: Mus musculus; summary of the method: as §1
[4] = Half life in human plasma; format: ADME
Summary of the method: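 Compound ([…]) incubated in 1 mL fresh human plasma at 37 °C against a buffer reference; hydrolysis followed by change in absorption at 325 nm (ϵ 1.55). Initial concentration about 2 × 10^-4 M; apparent first-order kinetics, with the pseudo-first-order rate constant given by k = 0.693/t1/2.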

Compound	IC50 (L1210 [1]) [nM]	IC50 (L1210 [2]) [nM]	IC50 (L1210 [3]) [nM]	half-life [4] [h]
Nc1ccn([C@@H]2O[C@H](CO)[C@@H](O)[C@@H]2O)c(=O)n1 [CYTARABINE]	100	10	10	
CC(C)C[C@H](NC(=O)[C@H](N)C(C)C)C(=O)N[C@@H](CCCCN)C(=O)N(C)c1ccn([C@@H]2O[C@H](CO)[C@@H](O)[C@@H]2O)c(=O)n1.N=C(N)c1ccc(CS(=O)(=O)F)cc1	1000	5	10	5.5
